Measurements taken from ChEMBL document CHEMBL1133737, “Topoisomerase I-mediated antiproliferative activity of enantiomerically pure fluorinated homocamptothecins” (J Med Chem, 2000).
pIC50: −log10 of the molar value.

What was measured:
[1] = test system: HT-29; assay: Cytotoxicity against HT-29 tumor cell line determined by WST-1 assay; type: functional, cell-based; settings: Homo sapiens
How it was run: (§1)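 Cells exposed to drug for 72 h; surviving cells measured colorimetrically with soluble tetrazolium WST-1. IC50 is the mean of triplicate determinations. HT29 and A549 sourced from ATCC. T24r was derived from T24 bladder carcinoma by prolonged exposure to vinorelbine, PE1001 and doxorubicin, and is multidrug resistant through Pg-P overexpression. A549 is resistant through MRP overexpression.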

[2] = test system: A549; assay: Cytotoxicity against A549 tumor cell line determined by WST-1 assay; type: functional, cell-based; settings: Homo sapiens; how it was run: as §1
[3] = test system: T-24; assay: Cytotoxicity against T24 tumor cell line determined by WST-1 assay; type: functional, cell-based; settings: Homo sapiens; how it was run: as §1
[4] = target: T1, DNA topoisomerase 1 (Homo sapiens) (UniProt P11387); assay: Stimulation of pKMp27 DNA cleavage by human DNA topoisomerase I in presence of 0.1 uM of compound
T1 sequence (whole entry): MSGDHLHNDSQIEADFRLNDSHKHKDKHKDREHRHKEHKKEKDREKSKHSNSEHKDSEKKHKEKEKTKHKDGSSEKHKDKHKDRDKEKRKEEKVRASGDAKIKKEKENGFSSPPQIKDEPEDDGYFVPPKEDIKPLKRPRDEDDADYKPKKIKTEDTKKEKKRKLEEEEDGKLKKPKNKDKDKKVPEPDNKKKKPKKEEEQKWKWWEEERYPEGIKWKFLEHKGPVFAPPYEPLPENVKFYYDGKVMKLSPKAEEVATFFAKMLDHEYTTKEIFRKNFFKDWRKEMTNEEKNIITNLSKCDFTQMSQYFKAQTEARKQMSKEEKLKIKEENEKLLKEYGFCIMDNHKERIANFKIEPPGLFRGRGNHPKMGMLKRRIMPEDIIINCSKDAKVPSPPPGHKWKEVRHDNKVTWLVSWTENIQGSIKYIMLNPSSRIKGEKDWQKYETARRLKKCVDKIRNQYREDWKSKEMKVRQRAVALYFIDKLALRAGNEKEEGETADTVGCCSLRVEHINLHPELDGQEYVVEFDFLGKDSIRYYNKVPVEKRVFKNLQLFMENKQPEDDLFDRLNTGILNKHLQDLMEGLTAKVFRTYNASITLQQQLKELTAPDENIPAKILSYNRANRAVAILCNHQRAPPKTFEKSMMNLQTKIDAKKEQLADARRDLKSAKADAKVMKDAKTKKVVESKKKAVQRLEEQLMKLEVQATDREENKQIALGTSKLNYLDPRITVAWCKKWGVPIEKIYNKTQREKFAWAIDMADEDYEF
How it was run: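 Human Topo I incubated with supercoiled plasmid pKMp27 DNA and 0.1 µM drug. Products resolved on agarose gel containing ethidium bromide. Nicked DNA fraction quantified and stimulation calculated as (N−N0)/N0, where N and N0 are the nicked fractions with and without drug. Values compiled from quantitative analysis of three gels.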

SMILES	pIC50 [1]	pIC50 [2]	pIC50 [3]	Stimulation [4]
CC[C@@]1(O)C(=O)OCc2c1cc1n(c2=O)Cc2cc3ccccc3nc2-1 [CAMPTOTHECIN]	7.10	7.17	7.06	8.2
CC[C@@]1(O)CC(=O)OCc2c1cc1n(c2=O)Cc2cc3cc(F)c(F)cc3nc2-1 [DIFLOMOTECAN]	8.08	8.47	9.40	32
CC[C@@]1(O)CC(=O)OCc2c1cc1n(c2=O)Cc2cc3ccc(F)cc3nc2-1	7.96	8.54	9.77	29
CC[C@@]1(O)CC(=O)OCc2c1cc1n(c2=O)Cc2cc3c(F)cc(F)cc3nc2-1	8.00	8.72	9.49	30
CC[C@@]1(O)CC(=O)OCc2c1cc1n(c2=O)Cc2cc3cccc(F)c3nc2-1	6.72	6.89	7.66	7.3
CC[C@@]1(O)CC(=O)OCc2c1cc1n(c2=O)Cc2cc3ccccc3nc2-1 [HOMOCAMPTOTHECIN]	7.52	7.59	8.48	21
CC[C@@]1(O)CC(=O)OCc2c1cc1n(c2=O)Cc2cc3c(F)cccc3nc2-1	7.70	7.77	8.80	18
CC[C@@]1(O)CC(=O)OCc2c1cc1n(c2=O)Cc2cc3cc(F)ccc3nc2-1	7.57	7.66	8.35	17
